The results in this text go back to ChEMBL document CHEMBL1135483, “N-Substituted 4-amino-3,3-dipropyl-2(3H)-furanones: new positive allosteric modulators of the GABA(A) receptor sharing electrophysiological properties with the anticonvulsant loreclezole” (2002).

Experiment [1] is described as follows: Percent stimulation of GABA-induced currents in Xenopus Oocytes expressing mutant rat GABA-A receptor alpha-1-beta-2(N265S) subunits at 100 uM. The experiment is classed as functional. The method, boiled down: (§1)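 Xenopus laevis oocytes were injected with cRNA for rat receptor subunits and recorded by two-electrode voltage clamp at -80 mV. Bath was 90 mM NaCl, 1 mM KCl, 1 mM MgCl2, 1 mM CaCl2, 10 mM Na-Hepes pH 7.4. GABA giving about 2-4% of maximal current was applied for 20 s alone or with compound, with 4 min washout. Result is % change in current; average of three.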

Experiment [2] has as its target T1, GABA-A receptor; alpha-1/beta-2/gamma-2 (Rattus norvegicus) (UniProt P18508+P62813+P63138). Briefly: (§2) Percent stimulation of GABA-induced currents in Xenopus Oocytes expressing rat GABA-A receptor alpha-1-beta-2-gamma-2 subunits at 200 uM. The format is functional, cell-based. In a few lines: (§3)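 Oocytes expressing recombinant rat α1β2γ2 GABA-A receptors (cRNA injected in 5 mM K-Hepes, pH 6.8) were recorded by two-electrode voltage clamp at -80 mV in 90 mM NaCl, 1 mM KCl, 1 mM MgCl2, 1 mM CaCl2, 10 mM Na-Hepes, pH 7.4. Compound was co-applied with GABA at 2-4% of maximal current for 20 s, then 4 min washout. Values are the mean of three assays ± SEM.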

The target of experiment [3] is T2, GABA-A receptor; anion channel (Rattus norvegicus) (UniProt O09028+P15431+P18506+P18508+P19969+P20236+P23574+P23576+P28471+P28473+P30191+P62813+P63079+P63138+Q91ZM7+Q9ES14). In words: Displacement of [3H]flunitrazepam from GABA-A receptor of rat brain membranes at 100 uM. The following applies: Membrane. The experiment is classed as cell membranes. In a few lines: (§4)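 Cerebellar or forebrain rat membranes, about 1 mg/mL protein, were incubated 90 min at 4 °C with 2 nM [3H]flunitrazepam in 50 mM Tris-citrate pH 7.4 with 150 mM NaCl. Nonspecific binding was set with 10 µM diazepam. Samples were filtered on GF/B and counted by scintillation. Result is % displacement or stimulation; at least three experiments in triplicate.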
On the technique in general: In a radioligand displacement assay an active substance lowers the binding of a labelled ligand.

The target of experiment [4] is T1, GABA-A receptor; alpha-1/beta-2/gamma-2 (Rattus norvegicus). Briefly: Percent stimulation of GABA-induced currents in Xenopus Oocytes expressing rat GABA-A receptor alpha-1-beta-2-gamma-2 subunits at 20 uM. The format is functional, cell-based. In a few lines: as §1
The target in experiment [5] is T2, GABA-A receptor; anion channel (Rattus norvegicus). Briefly: (§5) Displacement of [3H]muscimol from Gamma-aminobutyric acid A (GABA-A) receptor of rat brain membranes at 100 uM. The format is cell membranes. The following applies: Membrane. In a few lines: (§6)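 Cerebellar or forebrain rat membranes, about 1 mg/mL protein, were incubated 90 min at 4 °C with 2 nM [3H]muscimol in 50 mM Tris-citrate pH 7.4 with 150 mM NaCl. Nonspecific binding was taken with 10 µM GABA. Filters were rinsed twice with ice-cold buffer and counted by scintillation. Result is % displacement or stimulation; at least three experiments in triplicate.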

In experiment [6] the target is T1, GABA-A receptor; alpha-1/beta-2/gamma-2 (Rattus norvegicus). Described as §2. The format is functional, cell-based. In a few lines: as §3
This is another data set of the same source.

In experiment [7] the target is T2, GABA-A receptor; anion channel (Rattus norvegicus). In words: Displacement of [35S]TBPS from Gamma-aminobutyric acid A (GABA-A) receptor of rat brain membranes at 100 uM. The format is cell membranes. The following applies: Membrane. In a few lines:
(§7)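 Rat cerebellum or forebrain (brain minus cerebellum) membranes, about 1 mg/mL protein, were incubated with 2 nM [35S]-TBPS in 50 mM Tris-citrate pH 7.4 plus 200 mM NaBr for 180 min at room temperature. Nonspecific binding was defined with 10 µM TBPS. Samples were filtered on GF/B and counted by scintillation. Result is % displacement; at least three experiments in triplicate.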

Experiment [8] deals with T1, GABA-A receptor; alpha-1/beta-2/gamma-2 (Rattus norvegicus). Described as §2. The experiment is classed as functional, cell-based. In a few lines:
as §3
This is another data set of the same source.

The target is the same in experiment [9]. In words: Percent stimulation of GABA-induced currents in Xenopus Oocytes expressing rat GABA-A receptor alpha-1-beta-2-gamma-2 subunits at 2 uM. The experiment is classed as functional, cell-based. In a few lines: as §3
Experiment [10] shares this target. Briefly: Percent stimulation of GABA-induced currents in Xenopus Oocytes expressing rat GABA-A receptor alpha-1-beta-2-gamma-2 subunits at 100 uM. The experiment is classed as functional, cell-based. In a few lines:
as §1

The test system of experiment [11] is GABA-A receptor alpha-1/beta-2 (Rattus norvegicus). In words: Percent stimulation of GABA-induced currents in Xenopus Oocytes expressing rat GABA-A receptor alpha-1-beta-2 subunits at 100 uM.
The species entered for experiment [12] is Rattus norvegicus. Described as §5. The experiment is classed as cell membranes. The following applies: Membrane. In a few lines:
as §6

Experiment [13] has as its target T2, GABA-A receptor; anion channel (Rattus norvegicus). In words: Displacement of [3H]flunitrazepam from GABA-A receptor of rat forebrain tissue at 100 uM. In a few lines: as §4
For experiment [14] the target is unchanged. Briefly: Displacement of [3H]flunitrazepam from GABA-A receptor of rat cerebellar tissues at 100 uM. The format is protein-complex assay. The method, boiled down: as §4
The target is the same in experiment [15]. Briefly: Displacement of [3H]-muscimol from Gamma-aminobutyric acid A (GABA-A) receptor of Rat forebrain at 100 uM. The method, boiled down:
as §6

Experiment [16] is filed under the species Rattus norvegicus. Briefly: Displacement of [35S]TBPS from Gamma-aminobutyric acid A (GABA-A) receptor of rat forebrain tissue at 100 uM. The method, boiled down: as §7
For experiment [17], the species on record is Rattus norvegicus. Briefly: Displacement of [35S]-TBPS from Gamma-aminobutyric acid A (GABA-A) receptor of rat cerebellar tissue at 100 uM. The method, boiled down: as §7
The target of experiment [18] is T1, GABA-A receptor; alpha-1/beta-2/gamma-2 (Rattus norvegicus). In words: Percent stimulation of GABA-induced currents in Xenopus Oocytes expressing rat GABA-A receptor alpha-1-beta-2-gamma-2 subunits at 5 uM. The format is functional, cell-based. The method, boiled down: as §1
Experiment [19] shares this target. Briefly: Percent stimulation of GABA-induced currents in Xenopus Oocytes expressing rat GABA-A receptor alpha-1-beta-2-gamma-2 subunits at 50 uM. The experiment is classed as functional, cell-based. In a few lines:
as §1

Structures are written as SMILES.

With `CCCC1(CCC)C(=O)OC[C@@H]1NC(=O)OCc1ccccc1` [listing 1 of 2 here], in experiment [1], the Stimulation amounted to 123%.
In the case of `CCC1(C)CCSC1=O` (centres undefined), the Stimulation in [2] came out at 386%; in experiment [4], 39%; in [6] it was 192%; in [8], 352%; in experiment [9], 10%. Also, the Displacement came out at 0% in [3], 0% in experiment [5] and 25% in [7].
Take `CCCC1(CCC)C(=O)OC[C@@H]1NC(=O)OCc1ccccc1` [listing 2 of 2 here]: the values for the Stimulation in experiment [10] and in [11] were 279% and 324%, respectively.
Consider `CCCC1(CCC)C(=O)OC[C@H]1NC(=O)OCc1ccccc1`, for which the Stimulation in experiment [10] was 104%.
Turning to `C=CCOC(=O)N[C@@H]1COC(=O)C1(CCC)CCC` (racemic), the Stimulation in [2] was determined as 765%; in experiment [4] it was 229%; in experiment [1] it was 627%; in [13], 15%; in [14] it was 0%; in experiment [8] it was 765%. Also, the Stimulation stood at 2130% in experiment [11] and 26% in [9]. Moreover, the Displacement in the experiment filed under Rattus norvegicus [12] is 0%; in experiment [7] it was 50%.
For `CCCC1(CCC)C(=O)OC[C@H]1NC(=O)c1ccccc1` (racemic), the Stimulation came to 420% in experiment [2]; 207% in experiment [4]; 648% in experiment [1]; 420% in [8]; 557% in experiment [11]; 17% in experiment [9]. The Displacement in experiment [15] is 0%; in experiment [3], -15%; in experiment [7] it was 65%.
In the case of `C=CCC1(CC=C)C(=O)OC[C@H]1NCc1ccccc1` (racemic), the Displacement in [3] was -14%; in experiment [5] it was 0%; in experiment [7] it was 60%. In experiment [8], the Stimulation stood at 115%.
`C=CC[C@@H]1C(=O)OC[C@H]1NCc1ccccc1` (racemic): in [8], the Stimulation is -1%.
Consider `C=CC[C@H]1C(=O)OC[C@H]1NCc1ccccc1` (racemic), for which the results for the Displacement in experiment [3], in experiment [5] and in experiment [7] were 0%, 0% and 60%, respectively. For the same compound, in [8], the Stimulation amounted to 73%.
With `CCCC1(CCC)C(=O)OC[C@H]1NC(=O)OC(C)(C)C` (racemic), in experiment [8], the Stimulation is 46%.
As for `CCCC1(CCC)C(=O)OC[C@H]1NC(=O)OCC` (racemic), the results for the Displacement in experiment [3], in [5] and in [7] were 0%, 0% and 30%, respectively. Further, the Stimulation in experiment [8] was 426%.
Regarding `CCCC1(CCC)C(=O)OC[C@H]1NC(=O)Oc1ccccc1` (racemic), the Displacement in experiment [15] is 0%; in experiment [3], -25%; in experiment [7], 75%. For the same compound, the Stimulation in experiment [8] was 330%.
For the compound `CCCC1(CCC)C(=O)OC[C@H]1NS(=O)(=O)N(C)C` (racemic), the Stimulation in experiment [8] is -1%.
As for `CCCC1(CCC)C(=O)OC[C@H]1NS(=O)(=O)c1ccc(C(F)(F)F)cc1` (racemic), the Displacement is -20% in experiment [3], 70% in the experiment listed under Rattus norvegicus [16], 0% in [5] and 40% in the experiment listed under Rattus norvegicus [17]. Besides, the Stimulation in [8] was -44%.
With `CCCC1(CCC)C(=O)OC[C@H]1NS(=O)(=O)c1ccc(Cl)cc1` (racemic), the Displacement in experiment [3] is -25%; in experiment [5], 0%; in experiment [7] it was 85%. Moreover, the Stimulation in [18] worked out at 23%.
For `CCCC1(CCC)C(=O)OC[C@H]1NS(=O)(=O)c1ccc(OC)cc1` (racemic), the Displacement in [3] came out at 0%; in experiment [5], 0%; in experiment [7], 80%. For the same compound, in experiment [8], the Stimulation is -22%.
Turning to `CCCC1(CCC)C(=O)OC[C@H]1NS(=O)(=O)c1ccc2ccccc2c1` (racemic), the figures for the Displacement in [3], in experiment [5] and in experiment [7] were 0%, 0% and 75%, respectively. For the same compound, the Stimulation in experiment [19] is 4%.
Turning to `CCCC1(CCC)C(=O)OC[C@H]1NS(=O)(=O)c1cccs1` (racemic), the Stimulation in [8] is -16%.
For the compound `O=C1C[C@H](NC(=O)OCc2ccccc2)CO1` (racemic), in experiment [8], the Stimulation is 47%.
Same read-out and setting: in the case of `O=C1C[C@H](NCc2ccccc2)CO1` (racemic) it was 0%.
In the case of `CCCC1(CCC)C(=O)OC[C@@H]1NC(=O)OCc1ccccc1` (stereo in doubt), the Displacement in experiment [3] came out at 0%; in experiment [5], 0%; in experiment [7], 70%. In experiment [10], the Stimulation is 279%.
